# Measured values as given in ChEMBL document CHEMBL1152649, “Synthesis, cytotoxicity and human telomerase inhibition activities of a series of 1,2-heteroannelated anthraquinones and anthra[1,2-d]imidazole-6,11-dione homologues” (2009).
# Tests used:
# [1] = Cytotoxicity against human H1299 cells at 100 uM after 48 hrs by MTT assay; format: functional; conditions: NCI-H1299, 48 h
# How it was run: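 H1299 non-small cell lung cancer cells were grown in RPMI 1640 with 10% FBS, penicillin and streptomycin at 37 °C under 5% CO2. About 2 × 10³ cells per well were seeded and left 24 h. Compounds were dissolved fresh in DMSO, diluted into complete medium and applied for 48 h. MTT was then added for 4 h at 37 °C, followed by lysis buffer (20% SDS, 50% DMF) for 16 h, and absorbance was read at 550 nm.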
# A549 = assay: Antiproliferative activity against human A549 cells assessed as cell growth at 10 uM; format: functional; conditions: read-out: Activity
# How it was run: (§1)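 NCI 60 cell line panel, single-dose screen (10^-5 M) run by the developmental therapeutics program protocol. Results are given as growth percent of treated cells relative to untreated control cells for each line.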
# EKVX = assay: Antiproliferative activity against human EKVX cells assessed as cell growth at 10 uM; format: functional; conditions: read-out: Activity; how it was run: as §1
# HOP-62 = assay: Antiproliferative activity against human HOP62 cells assessed as cell growth at 10 uM; format: functional; conditions: read-out: Activity; how it was run: as §1
# SW-620 = assay: Antiproliferative activity against human SW620 cells assessed as cell growth at 10 uM; format: functional; conditions: read-out: Activity
# How it was run: (§2)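 NCI 60 cell line panel, single dose (10^-5 M), run per the Developmental Therapeutics Program protocol (one dose mean graph). Each result is the growth percentage of treated cells relative to untreated control cells.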
# [2] = Antiproliferative activity against human Hs 578T cells assessed as cell growth at 10 uM; format: functional; conditions: read-out: Activity; how it was run: as §1
# T47D = assay: Antiproliferative activity against human T47D cells assessed as cell growth at 10 uM; format: functional; conditions: read-out: Activity; how it was run: as §2
# OVCAR-3 = assay: Antiproliferative activity against human OVCAR-3 cells assessed as cell growth at 10 uM; format: functional; conditions: read-out: Activity; how it was run: as §1
# OVCAR-4 = assay: Antiproliferative activity against human OVCAR4 cells assessed as cell growth at 10 uM; format: functional; conditions: read-out: Activity; how it was run: as §1
# OVCAR-5 = assay: Antiproliferative activity against human OVCAR5 cells assessed as cell growth at 10 uM; format: functional; conditions: read-out: Activity; how it was run: as §1
# OVCAR-8 = assay: Antiproliferative activity against human OVCAR8 cells assessed as cell growth at 10 uM; format: functional; conditions: read-out: Activity; how it was run: as §1
# CCRF-CEM = assay: Antiproliferative activity against human CCRF-CEM cells assessed as cell growth at 10 uM; format: functional; conditions: read-out: Activity; how it was run: as §1
# K562 = assay: Antiproliferative activity against human K562 cells assessed as cell growth at 10 uM; format: functional; conditions: read-out: Activity; how it was run: as §1
# SR = assay: Antiproliferative activity against human SR cells assessed as cell growth at 10 uM; format: functional; conditions: read-out: Activity; how it was run: as §2
# 786-0 = assay: Antiproliferative activity against human 786-0 cells assessed as cell growth at 10 uM; format: functional; conditions: read-out: Activity; how it was run: as §1
# A498 = assay: Antiproliferative activity against human A498 cells assessed as cell growth at 10 uM; format: functional; conditions: read-out: Activity; how it was run: as §1
# ACHN = assay: Antiproliferative activity against human ACHN cells assessed as cell growth at 10 uM; format: functional; conditions: read-out: Activity; how it was run: as §1
# CAKI-1 = assay: Antiproliferative activity against human Caki1 cells assessed as cell growth at 10 uM; format: functional; conditions: read-out: Activity; how it was run: as §1
# SN12C = assay: Antiproliferative activity against human SN12C cells assessed as cell growth at 10 uM; format: functional; conditions: read-out: Activity; how it was run: as §1
# TK-10 = assay: Antiproliferative activity against human TK10 cells assessed as cell growth at 10 uM; format: functional; conditions: read-out: Activity; how it was run: as §2
# UO-31 = assay: Antiproliferative activity against human UO31 cells assessed as cell growth at 10 uM; format: functional; conditions: read-out: Activity; how it was run: as §2
# LOX IMVI = assay: Antiproliferative activity against human LOXIMVI cells assessed as cell growth at 10 uM; format: functional; conditions: read-out: Activity; how it was run: as §1
# M14 = assay: Antiproliferative activity against human M14 cells assessed as cell growth at 10 uM; format: functional; conditions: read-out: Activity; how it was run: as §1
# Malme-3M = assay: Antiproliferative activity against human MALME-3M cells assessed as cell growth at 10 uM; format: functional; conditions: read-out: Activity; how it was run: as §1
# SK-MEL-2 = assay: Antiproliferative activity against human SK-MEL-2 cells assessed as cell growth at 10 uM; format: functional; conditions: read-out: Activity; how it was run: as §1
# SK-MEL-28 = assay: Antiproliferative activity against human SK-MEL-28 cells assessed as cell growth at 10 uM; format: functional; conditions: read-out: Activity; how it was run: as §1
# SK-MEL-5 = assay: Antiproliferative activity against human SK-MEL-5 cells assessed as cell growth at 10 uM; format: functional; conditions: read-out: Activity; how it was run: as §1
# UACC-62 = assay: Antiproliferative activity against human UACC62 cells assessed as cell growth at 10 uM; format: functional; conditions: read-out: Activity; how it was run: as §2
# DU-145 = assay: Antiproliferative activity against human DU145 cells assessed as cell growth at 10 uM; format: functional; conditions: read-out: Activity; how it was run: as §1
# PC-3 = assay: Antiproliferative activity against human PC3 cells assessed as cell growth at 10 uM; format: functional; conditions: read-out: Activity; how it was run: as §1
# SF-268 = assay: Antiproliferative activity against human SF268 cells assessed as cell growth at 10 uM; format: functional; conditions: read-out: Activity; how it was run: as §1
# SF-539 = assay: Antiproliferative activity against human SF539 cells assessed as cell growth at 10 uM; format: functional; conditions: read-out: Activity; how it was run: as §1
# SNB-19 = assay: Antiproliferative activity against human SNB19 cells assessed as cell growth at 10 uM; format: functional; conditions: read-out: Activity; how it was run: as §1
# SNB-75 = assay: Antiproliferative activity against human SNB75 cells assessed as cell growth at 10 uM; format: functional; conditions: read-out: Activity; how it was run: as §2
# HOP-92 = assay: Antiproliferative activity against human HOP92 cells assessed as cell growth at 10 uM; format: functional; conditions: read-out: Activity; how it was run: as §1
# NCI-H226 = assay: Antiproliferative activity against human NCI-H226 cells assessed as cell growth at 10 uM; format: functional; conditions: read-out: Activity; how it was run: as §1
# NCI-H23 = assay: Antiproliferative activity against human NCI-H23 cells assessed as cell growth at 10 uM; format: functional; conditions: read-out: Activity; how it was run: as §1
# NCI-H322M = assay: Antiproliferative activity against human NCI-H322M cells assessed as cell growth at 10 uM; format: functional; conditions: read-out: Activity; how it was run: as §1
# NCI-H460 = assay: Antiproliferative activity against human NCI-H460 cells assessed as cell growth at 10 uM; format: functional; conditions: read-out: Activity; how it was run: as §1
# COLO 205 = assay: Antiproliferative activity against human COLO205 cells assessed as cell growth at 10 uM; format: functional; conditions: read-out: Activity; how it was run: as §1
# HCC 2998 = assay: Antiproliferative activity against human HCC2998 cells assessed as cell growth at 10 uM; format: functional; conditions: read-out: Activity; how it was run: as §1
# HCT-116 = assay: Antiproliferative activity against human HCT116 cells assessed as cell growth at 10 uM; format: functional; conditions: read-out: Activity; how it was run: as §1
# HCT-15 = assay: Antiproliferative activity against human HCT15 cells assessed as cell growth at 10 uM; format: functional; conditions: read-out: Activity; how it was run: as §1
# HT-29 = assay: Antiproliferative activity against human HT-29 cells assessed as cell growth at 10 uM; format: functional; conditions: read-out: Activity; how it was run: as §1
# KM12 = assay: Antiproliferative activity against human KM12 cells assessed as cell growth at 10 uM; format: functional; conditions: read-out: Activity; how it was run: as §1
# [3] = biological target: Telomerase reverse transcriptase (Homo sapiens) (UniProt O14746); assay: Inhibition of TERT in human H1299 cells assessed as residual transcriptional activity at 10 uM after 24 hrs by SEAP reporter gene assay; values are per cent of control
# [4] = biological target: Telomerase reverse transcriptase (Homo sapiens) (UniProt O14746); assay: Inhibition of TERT in human H1299 cells assessed as residual transcriptional activity at 100 uM after 24 hrs by SEAP reporter gene assay; values are per cent of control
# Chain of Telomerase reverse transcriptase (Homo sapiens) (O14746 whole entry): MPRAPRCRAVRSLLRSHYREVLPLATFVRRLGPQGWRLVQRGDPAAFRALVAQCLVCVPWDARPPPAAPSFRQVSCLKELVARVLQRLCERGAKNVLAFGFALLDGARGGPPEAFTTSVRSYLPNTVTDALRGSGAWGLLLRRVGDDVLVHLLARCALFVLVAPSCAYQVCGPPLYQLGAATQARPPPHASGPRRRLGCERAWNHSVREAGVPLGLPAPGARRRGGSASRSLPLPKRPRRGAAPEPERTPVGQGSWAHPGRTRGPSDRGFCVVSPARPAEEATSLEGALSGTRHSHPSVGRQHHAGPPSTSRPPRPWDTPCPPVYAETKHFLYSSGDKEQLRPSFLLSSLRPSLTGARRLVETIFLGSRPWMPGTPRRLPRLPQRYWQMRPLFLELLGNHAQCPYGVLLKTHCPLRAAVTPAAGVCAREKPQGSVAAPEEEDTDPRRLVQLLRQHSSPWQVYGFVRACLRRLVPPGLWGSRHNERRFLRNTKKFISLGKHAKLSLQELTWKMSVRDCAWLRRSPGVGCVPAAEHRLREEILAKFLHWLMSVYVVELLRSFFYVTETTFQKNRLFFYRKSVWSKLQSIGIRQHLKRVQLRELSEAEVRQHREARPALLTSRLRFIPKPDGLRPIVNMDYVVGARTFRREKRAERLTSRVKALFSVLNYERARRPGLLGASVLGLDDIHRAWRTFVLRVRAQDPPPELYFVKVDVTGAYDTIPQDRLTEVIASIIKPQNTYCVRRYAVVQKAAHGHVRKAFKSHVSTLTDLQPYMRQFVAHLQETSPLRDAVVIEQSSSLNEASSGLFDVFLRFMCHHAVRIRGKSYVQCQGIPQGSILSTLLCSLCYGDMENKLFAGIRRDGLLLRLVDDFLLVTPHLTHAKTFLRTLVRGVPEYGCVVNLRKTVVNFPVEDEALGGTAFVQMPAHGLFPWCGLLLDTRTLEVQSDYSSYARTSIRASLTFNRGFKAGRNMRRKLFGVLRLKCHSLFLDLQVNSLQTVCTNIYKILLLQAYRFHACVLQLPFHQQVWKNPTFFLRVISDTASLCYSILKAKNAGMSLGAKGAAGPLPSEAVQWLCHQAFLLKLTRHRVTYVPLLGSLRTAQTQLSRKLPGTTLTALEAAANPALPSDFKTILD
structure (smiles),measurement,setting,value
O=C1c2ccccc2C(=O)c2c1ccc1nc(-c3ccccc3)[nH]c21,viability at 100 µM,[1],34%
same,growth at 10 µM,A549,79%
same,growth at 10 µM,EKVX,77.1%
same,growth at 10 µM,HOP-62,109%
same,growth at 10 µM,SW-620,82.8%
same,growth at 10 µM,[2],30.4%
same,growth at 10 µM,T47D,65.1%
same,growth at 10 µM,OVCAR-3,69.2%
same,growth at 10 µM,OVCAR-4,73.4%
same,growth at 10 µM,OVCAR-5,109%
same,growth at 10 µM,OVCAR-8,91%
same,growth at 10 µM,CCRF-CEM,86.3%
same,growth at 10 µM,K562,76%
same,growth at 10 µM,SR,95.5%
same,growth at 10 µM,786-0,111%
same,growth at 10 µM,A498,77%
same,growth at 10 µM,ACHN,71.9%
same,growth at 10 µM,CAKI-1,51.9%
same,growth at 10 µM,SN12C,87.5%
same,growth at 10 µM,TK-10,82%
same,growth at 10 µM,UO-31,57.6%
same,growth at 10 µM,LOX IMVI,79.7%
same,growth at 10 µM,M14,101%
same,growth at 10 µM,Malme-3M,74.5%
same,growth at 10 µM,SK-MEL-2,62.6%
same,growth at 10 µM,SK-MEL-28,60.4%
same,growth at 10 µM,SK-MEL-5,65.2%
same,growth at 10 µM,UACC-62,70.4%
same,growth at 10 µM,DU-145,84.3%
same,growth at 10 µM,PC-3,52.5%
same,growth at 10 µM,SF-268,91.9%
same,growth at 10 µM,SF-539,96.2%
same,growth at 10 µM,SNB-19,102%
same,growth at 10 µM,SNB-75,75.1%
same,growth at 10 µM,HOP-92,50.7%
same,growth at 10 µM,NCI-H226,80.5%
same,growth at 10 µM,NCI-H23,91.7%
same,growth at 10 µM,NCI-H322M,77.4%
same,growth at 10 µM,NCI-H460,86.2%
same,growth at 10 µM,COLO 205,92%
same,growth at 10 µM,HCC 2998,105%
same,growth at 10 µM,HCT-116,82.4%
same,growth at 10 µM,HCT-15,86.3%
same,growth at 10 µM,HT-29,83.2%
same,growth at 10 µM,KM12,75.5%
same,residual activity,[3],78%
same,residual activity,[4],10%
Cc1ccc(-c2nc3ccc4c(c3[nH]2)C(=O)c2ccccc2C4=O)cc1,viability at 100 µM,[1],16%
same,growth at 10 µM,A549,55.7%
same,growth at 10 µM,EKVX,91.2%
same,growth at 10 µM,HOP-62,110%
same,growth at 10 µM,SW-620,113%
same,growth at 10 µM,[2],138%
same,growth at 10 µM,T47D,76%
same,growth at 10 µM,OVCAR-3,96.1%
same,growth at 10 µM,OVCAR-4,96.8%
same,growth at 10 µM,OVCAR-5,106%
same,growth at 10 µM,OVCAR-8,96.4%
same,growth at 10 µM,CCRF-CEM,101%
same,growth at 10 µM,K562,102%
same,growth at 10 µM,SR,114%
same,growth at 10 µM,786-0,113%
same,growth at 10 µM,A498,176%
same,growth at 10 µM,ACHN,101%
same,growth at 10 µM,CAKI-1,110%
same,growth at 10 µM,SN12C,103%
same,growth at 10 µM,TK-10,154%
same,growth at 10 µM,UO-31,75.2%
same,growth at 10 µM,LOX IMVI,104%
same,growth at 10 µM,M14,106%
same,growth at 10 µM,Malme-3M,97.6%
same,growth at 10 µM,SK-MEL-2,79.6%
same,growth at 10 µM,SK-MEL-28,154%
same,growth at 10 µM,SK-MEL-5,88%
same,growth at 10 µM,UACC-62,90%
same,growth at 10 µM,DU-145,98.8%
same,growth at 10 µM,PC-3,87.6%
same,growth at 10 µM,SF-268,106%
same,growth at 10 µM,SF-539,91.7%
same,growth at 10 µM,SNB-19,97.8%
same,growth at 10 µM,SNB-75,107%
same,growth at 10 µM,HOP-92,77.3%
same,growth at 10 µM,NCI-H226,101%
same,growth at 10 µM,NCI-H23,98.8%
same,growth at 10 µM,NCI-H322M,84.6%
same,growth at 10 µM,NCI-H460,93.6%
same,growth at 10 µM,COLO 205,108%
same,growth at 10 µM,HCC 2998,104%
same,growth at 10 µM,HCT-116,99.8%
same,growth at 10 µM,HCT-15,100%
same,growth at 10 µM,HT-29,106%
same,growth at 10 µM,KM12,106%
same,residual activity,[3],82%
same,residual activity,[4],29%
